Measured values taken from ChEMBL document CHEMBL3085739, “Design, synthesis, and biological evaluation of 2-oxo-3,4-dihydropyrimido[4,5-d]pyrimidinyl derivatives as new irreversible epidermal growth factor receptor inhibitors with improved pharmacokinetic properties” (J Med Chem, 2013).
Activity calls are given as the source filed them. The calls are words filed in the database; no cut-off is given here.

Columns and labels:
[1] = test system: NCI-H1975; experiment: Antitumor activity against human NCI-H1975 cells xenografted in po dosed SCID nude mouse assessed as tumor growth inhibition administered qd after 14 days; type: functional, organism-based
How it was run: (§1)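 SCID mice (6 weeks) were given H1975 cells subcutaneously in the right flank at 2 × 10^6 per mouse. At 200−300 mm3, n = 5 per group were randomized to daily oral vehicle or compound at 10 or 30 mg/kg for 14 days. Vehicle: 1% DMSO, 5% EtOH, 15% castor oil, 79% H2O. Tumors (W²·L/2) and body weight were measured every other day; TGI was calculated against vehicle controls.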

[2] = molecular target: Proto-oncogene tyrosine-protein kinase Src (Homo sapiens) (UniProt P12931); experiment: Binding affinity to SRC (unknown origin)
Chain of Proto-oncogene tyrosine-protein kinase Src (Homo sapiens) (P12931 2-536 limits assumed): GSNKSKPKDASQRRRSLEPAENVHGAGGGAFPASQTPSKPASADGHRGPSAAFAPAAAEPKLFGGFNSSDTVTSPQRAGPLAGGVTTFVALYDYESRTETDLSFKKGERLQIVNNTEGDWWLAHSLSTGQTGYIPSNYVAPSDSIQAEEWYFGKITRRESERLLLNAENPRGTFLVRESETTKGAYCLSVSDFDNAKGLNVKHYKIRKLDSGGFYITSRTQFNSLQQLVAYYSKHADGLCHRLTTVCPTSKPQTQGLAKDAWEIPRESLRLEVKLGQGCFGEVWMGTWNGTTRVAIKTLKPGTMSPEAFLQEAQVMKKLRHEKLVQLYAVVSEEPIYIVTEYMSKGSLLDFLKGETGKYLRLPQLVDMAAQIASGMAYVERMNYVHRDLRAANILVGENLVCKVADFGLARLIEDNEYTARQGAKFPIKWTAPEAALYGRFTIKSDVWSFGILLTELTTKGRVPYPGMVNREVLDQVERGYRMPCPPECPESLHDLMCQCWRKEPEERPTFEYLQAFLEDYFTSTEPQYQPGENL

[3] = molecular target: Epidermal growth factor receptor (Homo sapiens, UniProt P00533, L858R); experiment: Inhibition of EGFR L858R mutant (unknown origin); type: protein assay
Chain of Epidermal growth factor receptor (P00533 25-1210 L858R limits assumed): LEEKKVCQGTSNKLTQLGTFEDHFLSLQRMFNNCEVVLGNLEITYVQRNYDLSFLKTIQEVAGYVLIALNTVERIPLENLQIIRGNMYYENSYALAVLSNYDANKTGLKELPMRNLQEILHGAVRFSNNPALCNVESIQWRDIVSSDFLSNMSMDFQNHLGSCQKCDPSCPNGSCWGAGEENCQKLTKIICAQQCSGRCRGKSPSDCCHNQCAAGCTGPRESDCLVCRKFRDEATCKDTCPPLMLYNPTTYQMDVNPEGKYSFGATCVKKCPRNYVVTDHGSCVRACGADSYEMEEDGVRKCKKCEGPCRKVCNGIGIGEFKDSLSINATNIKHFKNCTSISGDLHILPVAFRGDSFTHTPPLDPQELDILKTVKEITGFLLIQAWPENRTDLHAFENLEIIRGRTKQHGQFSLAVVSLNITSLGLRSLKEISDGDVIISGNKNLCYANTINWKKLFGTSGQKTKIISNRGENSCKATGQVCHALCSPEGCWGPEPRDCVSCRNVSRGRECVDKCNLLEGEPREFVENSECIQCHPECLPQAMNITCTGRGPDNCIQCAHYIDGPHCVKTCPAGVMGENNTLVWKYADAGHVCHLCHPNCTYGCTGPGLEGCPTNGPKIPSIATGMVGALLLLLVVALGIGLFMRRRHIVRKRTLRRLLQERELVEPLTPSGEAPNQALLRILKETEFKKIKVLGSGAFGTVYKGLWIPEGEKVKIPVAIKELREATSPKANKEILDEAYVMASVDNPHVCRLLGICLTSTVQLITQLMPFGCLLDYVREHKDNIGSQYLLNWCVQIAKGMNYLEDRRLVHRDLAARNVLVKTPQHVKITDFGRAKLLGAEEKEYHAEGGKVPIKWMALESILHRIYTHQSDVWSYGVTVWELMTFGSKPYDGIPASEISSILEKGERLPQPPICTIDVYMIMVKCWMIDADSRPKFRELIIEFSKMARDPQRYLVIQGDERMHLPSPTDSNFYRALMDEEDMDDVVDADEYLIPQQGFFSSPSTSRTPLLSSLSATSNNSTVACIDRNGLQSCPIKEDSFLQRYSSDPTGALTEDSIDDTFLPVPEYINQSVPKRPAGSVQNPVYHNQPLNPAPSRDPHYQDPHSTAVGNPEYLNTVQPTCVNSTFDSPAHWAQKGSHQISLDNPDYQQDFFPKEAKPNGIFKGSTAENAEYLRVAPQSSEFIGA

[4] = Antiproliferative activity against human H460 cells expressing wild-type EGFR after 72 hrs by MTS assay; type: cell-based; conditions: NCI-H460, 72 h
How it was run: (§2)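 MTS proliferation assay: cells exposed to compound for 72 h at six concentrations (0.1 nM to 10 μM), each concentration run six times. Cell number per line set to give an absorbance of 0.5–1.2 at […]. IC50 from a nonlinear sigmoidal dose–response fit. Values are means of at least three independent experiments.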

[5] = test system: Epidermal growth factor receptor (Homo sapiens), P00533 [L858R,T790M]; conditions: NCI-H1975, 33 nM
Chain of Epidermal growth factor receptor (Homo sapiens), P00533 [L858R,T790M] (P00533 whole entry T790M/L858R, looked up): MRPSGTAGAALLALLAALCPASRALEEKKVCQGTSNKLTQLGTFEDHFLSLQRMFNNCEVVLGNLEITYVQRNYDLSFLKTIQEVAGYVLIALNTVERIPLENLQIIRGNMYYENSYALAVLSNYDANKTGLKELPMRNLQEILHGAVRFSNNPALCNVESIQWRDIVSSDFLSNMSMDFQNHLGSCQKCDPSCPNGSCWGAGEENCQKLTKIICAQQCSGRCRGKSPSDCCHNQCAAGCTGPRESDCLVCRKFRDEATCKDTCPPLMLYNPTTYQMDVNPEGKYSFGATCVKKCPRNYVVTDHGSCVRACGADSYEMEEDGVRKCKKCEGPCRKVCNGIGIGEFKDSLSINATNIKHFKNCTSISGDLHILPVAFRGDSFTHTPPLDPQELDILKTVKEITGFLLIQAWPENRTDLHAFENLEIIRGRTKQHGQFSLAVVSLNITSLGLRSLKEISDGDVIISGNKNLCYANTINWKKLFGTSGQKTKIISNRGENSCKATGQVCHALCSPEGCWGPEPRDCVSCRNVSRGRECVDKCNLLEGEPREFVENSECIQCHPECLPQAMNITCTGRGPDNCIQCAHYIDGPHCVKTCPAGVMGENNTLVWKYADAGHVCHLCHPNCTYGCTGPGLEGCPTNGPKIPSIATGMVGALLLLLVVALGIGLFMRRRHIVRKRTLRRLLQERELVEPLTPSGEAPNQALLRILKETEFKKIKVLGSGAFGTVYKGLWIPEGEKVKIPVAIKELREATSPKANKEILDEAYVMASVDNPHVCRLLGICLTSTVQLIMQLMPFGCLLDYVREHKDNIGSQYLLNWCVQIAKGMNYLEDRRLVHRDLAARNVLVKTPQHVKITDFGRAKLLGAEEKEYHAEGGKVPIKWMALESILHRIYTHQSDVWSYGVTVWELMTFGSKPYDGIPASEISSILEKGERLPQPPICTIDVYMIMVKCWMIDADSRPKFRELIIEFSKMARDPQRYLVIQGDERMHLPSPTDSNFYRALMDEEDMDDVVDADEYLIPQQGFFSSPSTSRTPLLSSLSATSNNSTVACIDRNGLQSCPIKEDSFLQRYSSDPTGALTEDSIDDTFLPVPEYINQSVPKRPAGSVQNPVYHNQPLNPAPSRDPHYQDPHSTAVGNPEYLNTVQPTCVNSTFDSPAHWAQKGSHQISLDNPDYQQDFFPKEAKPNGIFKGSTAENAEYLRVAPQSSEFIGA

[6] = Clearance in Sprague-Dawley rat at 25 mg/kg, po by LC/MS analysis; type: ADME, organism-based; design: dose 25 mg/kg, route oral; conditions: in vivo
How it was run: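 Male Sprague-Dawley rats (180−220 g), n = 4 per route, single iv dose 5 mg/kg or oral gavage 25 mg/kg. Vehicle was 2% DMSO, 4% EtOH, 4% castor oil, 90% H2O. Orbital sinus blood was taken from 2 min to 72 h into heparinized tubes. Plasma levels were measured by LC/MS with propranolol internal standard and analysed by pharmacokinetic modelling.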

[7] = test system: NCI-H1975; experiment: Effect on GADPH protein level in human NCI-H1975 cells at 3 to 330 nM after 2 hrs by Western blotting analysis; type: functional, cell-based
[8] = test system: NCI-H1975; experiment: Effect on EGFR protein level in human NCI-H1975 cells at 3 to 330 nM after 2 hrs by Western blotting analysis; type: functional, cell-based
How it was run: (§3)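 H1975 cells were grown 24 h, then treated for 2 h with DMSO or 3–330 nM compound. Lysates were sonicated, run on SDS-PAGE, blotted to PVDF, blocked in 5% BSA/TBST, and probed for phospho/total EGFR (pY1068), Akt and Erk1/2 (pT202/pY204) with peroxidase secondary antibodies. Blots are representative of three experiments.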

[9] = Antiproliferative activity against human HCC827 cells expressing EGFR E746 to A750 deletion mutant after 72 hrs by MTS assay; type: functional, cell-based; conditions: HCC827, 72 h; how it was run: as §2
[10] = molecular target: Tyrosine-protein kinase BTK (Homo sapiens) (UniProt Q06187); experiment: Binding affinity to BTK (unknown origin)
Chain of Tyrosine-protein kinase BTK (Homo sapiens) (Q06187 whole entry): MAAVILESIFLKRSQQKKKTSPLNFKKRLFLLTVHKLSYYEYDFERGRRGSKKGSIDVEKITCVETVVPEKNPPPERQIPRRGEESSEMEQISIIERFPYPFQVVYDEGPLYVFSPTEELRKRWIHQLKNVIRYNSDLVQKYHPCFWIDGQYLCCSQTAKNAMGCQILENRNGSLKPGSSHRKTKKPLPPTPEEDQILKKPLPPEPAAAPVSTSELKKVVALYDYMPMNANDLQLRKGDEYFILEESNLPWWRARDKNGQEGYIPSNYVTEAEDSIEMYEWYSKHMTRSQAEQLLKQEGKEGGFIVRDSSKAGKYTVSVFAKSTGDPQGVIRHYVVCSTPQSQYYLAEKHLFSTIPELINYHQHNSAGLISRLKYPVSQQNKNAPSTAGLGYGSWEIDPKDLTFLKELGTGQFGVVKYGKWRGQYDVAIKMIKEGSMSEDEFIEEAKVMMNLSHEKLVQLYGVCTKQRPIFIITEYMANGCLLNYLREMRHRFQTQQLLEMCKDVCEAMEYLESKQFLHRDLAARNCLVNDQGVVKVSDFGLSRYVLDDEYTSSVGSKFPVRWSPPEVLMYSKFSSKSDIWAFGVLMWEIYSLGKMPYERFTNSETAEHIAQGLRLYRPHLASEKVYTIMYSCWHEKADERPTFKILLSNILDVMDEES

[11] = molecular target: Tyrosine-protein kinase Blk (Homo sapiens) (UniProt P51451); experiment: Binding affinity to BLK (unknown origin)
Chain of Tyrosine-protein kinase Blk (Homo sapiens) (P51451 2-505 limits assumed): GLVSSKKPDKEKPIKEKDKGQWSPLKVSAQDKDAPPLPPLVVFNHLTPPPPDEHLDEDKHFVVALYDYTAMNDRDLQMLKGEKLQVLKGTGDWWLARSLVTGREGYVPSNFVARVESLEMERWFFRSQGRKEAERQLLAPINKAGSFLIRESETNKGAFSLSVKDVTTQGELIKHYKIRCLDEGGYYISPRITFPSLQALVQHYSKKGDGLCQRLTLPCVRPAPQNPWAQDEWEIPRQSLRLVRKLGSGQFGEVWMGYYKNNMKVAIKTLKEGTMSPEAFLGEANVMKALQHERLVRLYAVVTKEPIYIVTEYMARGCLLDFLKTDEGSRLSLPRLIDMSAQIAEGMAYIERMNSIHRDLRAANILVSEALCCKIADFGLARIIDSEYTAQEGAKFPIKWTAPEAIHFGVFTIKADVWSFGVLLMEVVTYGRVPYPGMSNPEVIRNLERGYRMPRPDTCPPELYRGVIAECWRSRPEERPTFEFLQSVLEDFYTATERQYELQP

[12] = test system: Mus musculus; experiment: Toxicity in SCID nude mouse xenografted with human NCI-H1975 cells assessed as body weight loss at 10 to 30 mg/kg, po qd after 14 days relative to vehicle-treated control; type: organism-based; design: dose 10-30 mg/kg, route oral; conditions: in vivo, 336 h; how it was run: as §1
[13] = molecular target: T1, Tyrosine-protein kinase JAK3 (Homo sapiens) (UniProt P52333); experiment: Binding affinity to JAK3 (unknown origin)
T1 sequence (whole entry): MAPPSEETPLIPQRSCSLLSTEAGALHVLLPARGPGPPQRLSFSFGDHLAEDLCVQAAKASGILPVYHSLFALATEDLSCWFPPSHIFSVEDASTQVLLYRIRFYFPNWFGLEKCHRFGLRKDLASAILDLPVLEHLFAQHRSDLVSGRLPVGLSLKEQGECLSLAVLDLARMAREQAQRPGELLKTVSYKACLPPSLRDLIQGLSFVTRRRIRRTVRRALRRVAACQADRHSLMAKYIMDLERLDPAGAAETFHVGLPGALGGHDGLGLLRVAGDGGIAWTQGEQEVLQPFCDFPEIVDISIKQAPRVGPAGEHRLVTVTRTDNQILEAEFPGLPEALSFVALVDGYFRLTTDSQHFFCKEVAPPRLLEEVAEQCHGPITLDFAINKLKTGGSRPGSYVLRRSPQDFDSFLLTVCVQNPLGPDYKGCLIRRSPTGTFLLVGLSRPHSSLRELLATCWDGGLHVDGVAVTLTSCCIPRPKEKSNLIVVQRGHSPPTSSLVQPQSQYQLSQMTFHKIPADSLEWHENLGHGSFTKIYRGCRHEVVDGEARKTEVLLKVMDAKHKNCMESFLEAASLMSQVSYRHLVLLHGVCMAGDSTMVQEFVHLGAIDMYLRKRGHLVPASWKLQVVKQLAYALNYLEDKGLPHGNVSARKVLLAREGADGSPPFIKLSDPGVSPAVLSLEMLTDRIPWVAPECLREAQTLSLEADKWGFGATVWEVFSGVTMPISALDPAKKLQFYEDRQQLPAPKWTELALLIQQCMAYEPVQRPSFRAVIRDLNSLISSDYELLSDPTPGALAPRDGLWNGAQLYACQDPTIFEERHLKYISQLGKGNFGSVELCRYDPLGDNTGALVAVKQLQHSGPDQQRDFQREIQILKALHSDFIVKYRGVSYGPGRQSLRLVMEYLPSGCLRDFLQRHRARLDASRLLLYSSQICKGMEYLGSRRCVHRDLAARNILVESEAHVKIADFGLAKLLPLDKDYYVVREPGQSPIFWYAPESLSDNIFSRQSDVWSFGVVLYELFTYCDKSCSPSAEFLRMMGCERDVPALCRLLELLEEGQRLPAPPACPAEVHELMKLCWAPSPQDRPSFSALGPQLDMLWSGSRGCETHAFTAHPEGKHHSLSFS

[14] = test system: NCI-H1975; experiment: Effect on ERK protein level in human NCI-H1975 cells at 3 to 330 nM after 2 hrs by Western blotting analysis; type: functional, cell-based; how it was run: as §3
[15] = molecular target: Mast/stem cell growth factor receptor Kit (Homo sapiens) (UniProt P10721); experiment: Binding affinity to KIT (unknown origin)
Chain of Mast/stem cell growth factor receptor Kit (Homo sapiens) (P10721 whole entry): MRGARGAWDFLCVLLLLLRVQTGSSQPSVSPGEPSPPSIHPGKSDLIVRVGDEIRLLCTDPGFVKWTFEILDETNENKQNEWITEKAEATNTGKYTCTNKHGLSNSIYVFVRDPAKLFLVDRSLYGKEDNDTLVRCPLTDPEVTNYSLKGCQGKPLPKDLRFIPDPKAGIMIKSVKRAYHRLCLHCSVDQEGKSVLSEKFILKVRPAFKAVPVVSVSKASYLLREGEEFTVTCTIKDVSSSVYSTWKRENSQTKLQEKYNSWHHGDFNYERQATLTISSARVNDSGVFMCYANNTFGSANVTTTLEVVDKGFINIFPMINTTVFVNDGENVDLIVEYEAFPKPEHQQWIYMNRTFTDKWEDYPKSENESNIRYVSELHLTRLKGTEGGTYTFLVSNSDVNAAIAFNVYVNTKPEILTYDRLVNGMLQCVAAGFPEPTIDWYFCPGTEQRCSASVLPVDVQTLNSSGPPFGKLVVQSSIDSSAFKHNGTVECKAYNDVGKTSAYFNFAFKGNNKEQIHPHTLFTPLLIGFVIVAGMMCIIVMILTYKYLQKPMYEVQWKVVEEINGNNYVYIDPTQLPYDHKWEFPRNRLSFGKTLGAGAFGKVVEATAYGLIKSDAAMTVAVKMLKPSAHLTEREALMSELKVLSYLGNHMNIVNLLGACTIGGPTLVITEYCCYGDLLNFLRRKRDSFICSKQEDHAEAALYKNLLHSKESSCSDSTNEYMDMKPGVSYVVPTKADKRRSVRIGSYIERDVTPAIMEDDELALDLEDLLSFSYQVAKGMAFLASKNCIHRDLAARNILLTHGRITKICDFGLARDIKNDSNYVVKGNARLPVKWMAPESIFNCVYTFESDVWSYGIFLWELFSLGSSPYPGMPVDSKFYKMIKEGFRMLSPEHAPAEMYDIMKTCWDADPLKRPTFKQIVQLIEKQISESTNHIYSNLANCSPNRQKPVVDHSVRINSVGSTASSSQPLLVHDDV

For `C=CC(=O)N1CC[C@H](N2C(=O)N(c3ccccc3)Cc3cnc(Nc4ccc(N5CCN(C)CC5)c(C)c4)nc32)C1`, the TGI [1] was “Dose-dependent effect”, the Activity [2] was “Active” and the IC50 [3] was 3 nM. The IC50 [4] was 16000 nM, the inhibition [5] was “Active” and the CL/F [6] was 167 mL/min/kg. For the same molecule, the Activity [7] was “inactive”, the Activity [8] was “inactive” and the IC50 [9] was 5 nM. For the same molecule, the Activity [10] was “Active”, the Activity [11] was “Active” and the Activity [12] was under 5%. The Activity [13] was “Active”, the Activity [14] was “inactive” and the Activity [15] was “Active”.
